Data set [1] is described as follows: folding enthalpy; higher = less favourable; fluorescence melt of hairpins on a sequencing array, two-state fit. To be noted: sodium 0.088 M. An outline of the steps: (§1)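 On a sequenced MiSeq flow cell, library hairpins with annealed Cy3 and quencher oligos were imaged for Cy3 fluorescence in 2.5 °C steps up to 60 °C, in 50 mM Na-HEPES pH 8.0, 25 mM NaCl. Normalisation used pre-quench Cy3 and control constructs. Bootstrapped two-state fits gave melting temperature and folding enthalpy, combined by inverse variance across four replicates and with fitted temperatures raised by 9.35 °C to match UV melts.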

Data set [2] can be described thus: melting temperature; fluorescence melt of hairpins on a sequencing array, two-state fit, raised by 9.35 °C to match UV melts. Particulars: sodium 0.088 M. An outline of the steps:
as §1

GCATCGCGAAAGCTATGC ((((.((....)).)))): the folding enthalpy in data set [1] was -24.1 kcal/mol. The Tm in data set [2] is 59 °C.

With GCATCGGGAAACCGGTGC (((.(((....))).))), the folding enthalpy in data set [1] was -44.5 kcal/mol. Further, the Tm in data set [2] came to 59.1 °C.

In the case of GCATCGTCGAAAGACTGC (((..(((....)))))), in data set [1], the folding enthalpy was -15.8 kcal/mol. In addition, the Tm in data set [2] came out at 36.8 °C.

GCATCTCCGAAAGGATGC (((..(((....)))))): in data set [1], the folding enthalpy is -28.6 kcal/mol. Further, the Tm in data set [2] turned out to be 46.1 °C.

Turning to GCATCTCGAAAGAGGTGC (((.(((....))).))), the folding enthalpy in data set [1] is -37.4 kcal/mol. Moreover, the Tm in data set [2] was determined as 59.8 °C.

GCATGACCGAAAGGTTGC (((..(((....)))))): the folding enthalpy in data set [1] is -18.6 kcal/mol. Also, in data set [2], the Tm amounted to 41.5 °C.

Consider GCATGACGAAAGTCGTGC (((.(((....))).))), for which the folding enthalpy in data set [1] is -42 kcal/mol. In data set [2], the Tm came out at 63.6 °C.

For the sequence GCATGACGAAAGTCTGC (((.(((....)))))), the folding enthalpy in data set [1] was -29 kcal/mol. In addition, the Tm in data set [2] turned out to be 53.9 °C.

Take GCATGAGGAAACTCACGC ((.((((....)))).)): the folding enthalpy in data set [1] is -28 kcal/mol. In data set [2], the Tm was found to be 41.3 °C.

On to GCATGCCGAAAGGCTGC (((.(((....)))))), for which the folding enthalpy in data set [1] was -21.6 kcal/mol. For the same sequence, in data set [2], the Tm was found to be 65.7 °C.

For GCATGCGAAAGCAAATGC ((((((....)))..))), in data set [1], the folding enthalpy was -24.9 kcal/mol. For the same sequence, the Tm in data set [2] came to 52.6 °C.

With GCATGCGAAAGCATATGC ((((((....)))..))), the folding enthalpy in data set [1] is -20.1 kcal/mol. Further, the Tm in data set [2] is 50.1 °C.

As to GCATGCGAAAGCATTTGC ((((((....)))..))), the folding enthalpy in data set [1] was -14.4 kcal/mol. The Tm in data set [2] was 42.3 °C.

On to GCATGCGGAAACGTGTGC (((..((....))..))), for which the folding enthalpy in data set [1] is -37.8 kcal/mol. The Tm in data set [2] is 50.4 °C.

For GCATGGCGAAAGCCTTGC (((.(((....))).))), the folding enthalpy in data set [1] is -35.4 kcal/mol. In data set [2], the Tm is 60.8 °C.

Consider GCATGGCGAAAGCGATGC ((((.((....)).)))), for which the folding enthalpy in data set [1] is -22 kcal/mol. Moreover, in data set [2], the Tm was 64.2 °C.

As for GCATGGGGAAACCCATAC (.(((((....))))).), the folding enthalpy in data set [1] is -15.6 kcal/mol. Also, in data set [2], the Tm came to 36.5 °C.

In the case of GCATGGGGAAACCTATGC ((((.((....)).)))), the folding enthalpy in data set [1] was -39.4 kcal/mol. The Tm in data set [2] turned out to be 50.8 °C.

For the sequence GCATGTGCGAAAGCATGC (((..(((....)))))), in data set [1], the folding enthalpy is -18.3 kcal/mol. Also, the Tm in data set [2] was determined as 52.2 °C.

GCATGTTCGAAAGAATGC (((..(((....)))))): the folding enthalpy in data set [1] is -24 kcal/mol. In data set [2], the Tm is 30.8 °C.

For the sequence GCATTAGCGAAAGCTTGC (((..(((....)))))), the folding enthalpy in data set [1] is -18.1 kcal/mol. Further, in data set [2], the Tm is 40 °C.

Consider GCATTAGGAAACTAATGC (((((((....))))))), for which the folding enthalpy in data set [1] is -44.6 kcal/mol. Further, the Tm in data set [2] was determined as 55.6 °C.

For GCATTCCGAAAGGATGC (((.(((....)))))), the folding enthalpy in data set [1] is -30.7 kcal/mol. Moreover, in data set [2], the Tm turned out to be 53.7 °C.

As for GCATTCGAAAGAACTGC ((((((....))).))), the folding enthalpy in data set [1] is -28.2 kcal/mol. Moreover, the Tm in data set [2] came to 34.9 °C.

Regarding GCATTCGAAAGAATCTGC ((((((....)))..))), the folding enthalpy in data set [1] was -21.5 kcal/mol. The Tm in data set [2] stood at 34.5 °C.

Turning to GCATTCGAAAGAATTGC ((((((....))).))), the folding enthalpy in data set [1] was -19.5 kcal/mol. Also, the Tm in data set [2] stood at 41.1 °C.

Turning to GCATTGAAAAATGC (((((....))))), the folding enthalpy in data set [1] is -31.2 kcal/mol. Further, the Tm in data set [2] stood at 49.2 °C.

Turning to GCATTGACGAAAGTCTGC (((..(((....)))))), the folding enthalpy in data set [1] is -16.5 kcal/mol. Also, the Tm in data set [2] amounted to 38.9 °C.

For the sequence GCATTGCGAAAGCAAAGC ((.((((....)))).)), in data set [1], the folding enthalpy is -18.6 kcal/mol. Further, the Tm in data set [2] was 58 °C.

GCATTGCGAAAGCAACGC ((.((((....)))).)): the folding enthalpy in data set [1] was -26.7 kcal/mol. For the same sequence, the Tm in data set [2] came out at 60.4 °C.

Consider GCATTGCGAAAGCAGGGC ((..(((....)))..)), for which the folding enthalpy in data set [1] is -20.7 kcal/mol. Besides, in data set [2], the Tm was found to be 51 °C.

Take GCATTGCGAAAGCATAGC ((..(((....)))..)): the folding enthalpy in data set [1] was -19 kcal/mol. Also, the Tm in data set [2] was found to be 48.8 °C.

As to GCATTGCGAAAGCATGC (((.(((....)))))), the folding enthalpy in data set [1] is -34.3 kcal/mol. Moreover, the Tm in data set [2] came to 55.7 °C.

Turning to GCATTGCGAAAGCCATGC ((((.((....)).)))), the folding enthalpy in data set [1] is -29.1 kcal/mol. The Tm in data set [2] turned out to be 58.4 °C.

Consider GCATTGCGAAAGCGTTGC (((..((....))..))), for which the folding enthalpy in data set [1] was -21.9 kcal/mol. Also, the Tm in data set [2] came out at 47.5 °C.

Take GCATTGCGAAAGCTAGGC ((.(.((....)).).)): in data set [1], the folding enthalpy was -17.9 kcal/mol. Moreover, the Tm in data set [2] stood at 48.7 °C.

In the case of GCATTGGAAACAATGC ((((((....)))))), the folding enthalpy in data set [1] was -39.4 kcal/mol. Also, the Tm in data set [2] was determined as 57.7 °C.

Values taken from the array DNA melting data of Ke et al. (doi:10.1101/2024.01.08.574731).
